Experimental data from publication PMC11658390 (BMC Chemistry, 2024).

Columns and labels:
DHFR = molecular target: T1, DHFR (Homo sapiens, UniProt P00374); experiment: DHFR inhibition assay; assay type: biochemical; details: from IC50 values
T1 sequence (P00374 1-187): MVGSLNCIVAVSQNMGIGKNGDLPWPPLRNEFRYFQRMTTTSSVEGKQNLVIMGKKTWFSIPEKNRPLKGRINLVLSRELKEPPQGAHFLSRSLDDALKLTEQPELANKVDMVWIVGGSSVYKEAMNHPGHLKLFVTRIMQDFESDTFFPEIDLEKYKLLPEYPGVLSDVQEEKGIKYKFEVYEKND

[1] = test system: C. albicans (ATCC SC5314); experiment: Antifungal activity, broth microdilution MIC; assay type: cell-based
[2] = test system: MCF-7 breast cancer cell line; experiment: Anticancer screening, MTT assay; assay type: cell-based, human
Outline: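 MCF-7 cells were seeded at 10,000 cells/well and grown 24 h in DMEM with 10% FBS and 1% antibiotic at 37 °C, 5% CO2. They were then exposed for 24 h to a range of test compound concentrations prepared in incomplete medium. MTT was added at 250 µg/ml final for 2 h, the supernatant was removed, and formazan was dissolved in DMSO. Absorbance was read at 540 nm, in triplicate.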

Structure (SMILES) | DHFR inhibitory potency relative to methotrexate (DHFR) | Inhibitory activity against fungal strain C. albicans, in words [1] | Anticancer activity against MCF-7, in words [2]
CC(C)NCC(COc1cccc2ccccc12)OC(=O)C=Cc1ccc(O)c(O)c1 (stereo not drawn) [CE11, 1-(isopropylamino)−3-(naphthalen-1-yloxy)propan-2-yl 3-(3,4-dihydroxyphenyl)acrylate] | approximately four times more effective than methotrexate |  | 
O=C(C=Cc1ccc(O)c(O)c1)OCCc1ccccc1 [CE12, Phenethyl 3-(3,4-dihydroxyphenyl)acrylate] |  | moderate action | 
CC1CCC(C(C)C)C(OC(=O)C=Cc2ccc(O)c(O)c2)C1 (stereo not drawn) [CE3, 2-isopropyl-5-methylcyclohexyl 3-(3,4-dihydroxyphenyl)acrylate] |  | moderate action | moderate anticancer activity
Nc1ccccc1OC(=O)C=Cc1ccc(O)c(O)c1 [CE17, 2-aminophenyl 3-(3,4-dihydroxyphenyl)acrylate] |  | moderate action | moderate anticancer activity
